Measurements gathered from unrelated publications.
Target: cAMP-dependent protein kinase catalytic subunit PRKX (PRKX, Homo sapiens, UniProt P51817)
One construct used (P51817 1-358): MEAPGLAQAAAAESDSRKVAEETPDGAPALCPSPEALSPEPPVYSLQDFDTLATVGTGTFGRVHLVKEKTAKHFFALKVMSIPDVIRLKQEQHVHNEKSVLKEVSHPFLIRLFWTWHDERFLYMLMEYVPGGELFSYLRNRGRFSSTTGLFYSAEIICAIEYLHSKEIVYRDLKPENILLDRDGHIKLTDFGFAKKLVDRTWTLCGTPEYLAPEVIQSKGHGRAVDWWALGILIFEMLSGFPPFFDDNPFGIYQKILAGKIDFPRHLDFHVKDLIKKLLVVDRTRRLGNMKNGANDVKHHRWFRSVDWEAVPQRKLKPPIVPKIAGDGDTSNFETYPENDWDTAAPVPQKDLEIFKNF

Compound	observed	action	method	tested at	quantity	result
Cn1cc(-c2cccc(N3CCc4c(sc5c4CC(C)(C)C5)C3=O)c2CO)cc(Nc2ccncn2)c1=O	enzyme activity	inhibitor		1 µM	inhibition	1%
Cn1cncc1[C@@](O)(COc1ccc(C#N)cc1-c1ccc(OC(F)(F)F)cc1)c1ccc(C#N)cc1	cell-free assay		competition with immobilised ligand	1 µM	remaining binding	94%
CC(C)(C)c1cc(C=C(C#N)C#N)cc(Br)c1O	enzyme activity	inhibitor		0.5 µM	remaining activity	102%
Cc1nn(C)cc1-c1nc2c(N3CCN(Cc4ccc(Cl)cc4)CC3)c(Cl)cnc2[nH]1	binding		competition with immobilised ligand	1 µM	remaining binding	18%
O=c1[nH]c2ccccc2n1C1CCN(Cc2ccc(-c3[nH]c4cc5ncnc5cc4nc3-c3ccccc3)cc2)CC1	cell-free assay			0.5 µM	remaining signal	101%
COc1cc(Nc2ncc(F)c(Nc3ccc4c(n3)NC(=O)C(C)(C)O4)n2)cc(OC)c1OC	binding			10 µM	inhibition	0%
Nc1ncc(-c2nc(N3CCOCC3)nc(N3CCOCC3)n2)c(C(F)F)n1	binding		competition with immobilised ligand	10 µM	remaining binding	90%
COc1ncccc1-c1cnn2ccc(N3CCN(C(=O)OC(C)C)CC3)nc12	binding		competition with immobilised ligand	1 µM	remaining binding	100%
Cn1cc(-c2cc(F)cc(N3CCn4c(cc5c4CCCC5)C3=O)c2CO)cc(Nc2ccc(N3CCN(C4COC4)CC3)cn2)c1=O	enzyme activity	inhibitor		0.1 µM	inhibition	17%
